The source made the active and inactive calls. The rule behind the calls is not given here.

The values that follow come from ChEMBL document CHEMBL5653630, “Activation of the p53-MDM4 regulatory axis defines the anti-tumour response to PRMT5 inhibition through its role in regulating cellular splicing” (Sci Rep, 2018).

One assay deals with JVM-2. Put plainly: Induction of cell cycle arrest in human JVM-2 cells assessed as increase in 2n cell population measured upto 5000 nM measured for 3 days by propidium iodide staining based flow cytometric analysis. The class given is functional. The following applies: time 3.0 day. Background: In flow cytometry, cells or beads pass a laser one at a time.
A further assay concerns Rec1. Put plainly: Induction of cell cycle arrest in human REC1 cells assessed as increase in 2n cell population measured upto 5000 nM measured for 3 days by propidium iodide staining based flow cytometric analysis. The class given is functional. The conditions noted are these: time 3.0 day.
The test system of another assay is U-251. Put plainly: Antiproliferative activity against human U-251MG cells assessed as cell growth inhibition incubated for 6 days by celltiter-glo assay. The class given is functional. The conditions noted are these: U-251, 144 h, time 6 day. In outline:
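Cells seeded in 384-well plates at an optimized density and held 24 h. CellTiter-Glo luminescence read at Day 0 and Day 6. Four-parameter fit. gIC50 = midpoint of the growth window between DMSO and T0. Curves required ≥1.5 population doublings.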
Background: ATP-based viability assays read luminescence as a measure of living cells.

Assay [1] in a line: Antiproliferative activity against human C4-1 cells assessed as cell growth inhibition incubated for 10 days. The class given is functional. The conditions noted are these: C4-1, 240 h, time 10 day. An outline of the steps:
(§1)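 Cells kept in RPMI-1640 with 10% FBS, 2 mM L-alanyl-L-glutamine and 1 mM Na pyruvate (or a special medium) at 37°C, 5% CO2. Compound added 24 h after seeding, 10 concentrations in 3.16-fold dilution, 0.1% DMSO final. Medium replaced and cells re-dosed at 168 h; 240 h incubation. Nuclei fixed, dye-stained and imaged. gIC50 = growth midway between untreated and time-zero cell counts, from a 4-parameter fit.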

The test system of another assay is K562. The experiment in a line: Antiproliferative activity against human K562 cells assessed as cell growth inhibition incubated for 10 days. The class given is functional. The conditions noted are these: K562, 240 h, time 10 day. An outline of the steps:
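Eurofins-panel 10-day assay in 384-well plates. Cells grown in RPMI-1640 with 10% FBS, 2 mM L-alanyl-L-glutamine and 1mM Na pyruvate, or a special medium, at 37°C in 5% CO₂. Compound added 24 h after seeding, 10-point 3.16-fold series in 0.1% DMSO. Medium replaced and compound re-dosed at 168 h. Nuclei fixed and stained after 240 h, then imaged to give a relative cell count. gIC50 is the concentration giving growth midway between untreated and time-zero counts, from a 4-parameter fit.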

The subject of another assay is NCI-H508. Put plainly: Antiproliferative activity against human NCI-H508 cells assessed as cell growth inhibition incubated for 10 days. The assay is classed as functional. The conditions noted are these: NCI-H508, 240 h, time 10 day.
The test system of a further assay is SR. The experiment in a line: Antiproliferative activity against human SR cells assessed as cell growth inhibition incubated for 10 days. The assay is classed as functional. The conditions noted are these: 240 h, time 10 day.
For another assay, the system named is H4. The experiment in a line: Antiproliferative activity against human H4 cells assessed as cell growth inhibition incubated for 10 days. The conditions noted are these: H4, 240 h, time 10 day. The class given is functional. An outline of the steps: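 Outsourced panel run in 384-well plates. Cells were grown in RPMI-1640/10% FBS or a special medium at 37°C, 5% CO2. Compound was added 24 h after seeding as a 10-point, 3.16-fold series in 0.1% DMSO. Medium was refreshed and cells re-dosed at 168 h, with a time-zero plate kept. At 240 h cells were fixed, nuclei stained and imaged. gIC50 is growth midway between untreated and time zero, from a 4-parameter fit.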

The subject of the next assay is SCC-25. Put plainly: Antiproliferative activity against human SCC-25 cells assessed as cell growth inhibition incubated for 10 days. The assay is classed as functional. The following applies: SCC-25, 240 h, time 10 day.
The subject of a further assay is SW1463. Put plainly: Antiproliferative activity against human SW1463 cells assessed as cell growth inhibition incubated for 10 days. The assay is classed as functional. The conditions noted are these: SW1463, 240 h, time 10 day.
Another assay has as its system SK-MEL3. Put plainly: Antiproliferative activity against human SK-MEL3 cells assessed as cell growth inhibition incubated for 10 days. The assay is classed as functional. The following applies: SK-MEL3, 240 h, time 10 day.
For another assay, the system named is CHP-212. Put plainly: Antiproliferative activity against human CHP-212 cells assessed as cell growth inhibition incubated for 10 days. The class given is functional. The following applies: CHP-212, 240 h, time 10 day. An outline of the steps: as §1
The subject of another assay is MIA PaCa-2. Put plainly: Antiproliferative activity against human MIA PaCa-2 cells assessed as cell growth inhibition incubated for 10 days. The assay is classed as functional. The following applies: MIA PaCa-2, 240 h, time 10 day.
A further assay relates to HuP-T4. The experiment in a line: Antiproliferative activity against human HuP-T4 cells assessed as cell growth inhibition incubated for 10 days. The assay is classed as functional. The following applies: HuP-T4, 240 h, time 10 day. An outline of the steps: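 Cells grown at 37°C under 5% CO2 in RPMI-1640 with 10% FBS, 2 mM L-alanyl-L-glutamine and 1 mM pyruvate (or a special medium), then seeded in 384-well plates. Compound was added 24 h later as a 10-point, 3.16-fold series in 0.1% DMSO final. Medium was replaced and cells re-dosed at 168 h; 240 h total. Nuclear-dye imaging gave cell counts, with a time-zero plate. gIC50 is growth halfway to time zero, from a 4-parameter fit.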

A further assay concerns PANC-1. The experiment in a line: Antiproliferative activity against human PANC-1 cells assessed as cell growth inhibition incubated for 10 days. The assay is classed as functional. The following applies: PANC-1, 240 h, time 10 day.
A further assay has as its system MG-63. Put plainly: Antiproliferative activity against human MG-63 cells assessed as cell growth inhibition incubated for 10 days. The class given is functional. The conditions noted are these: MG-63, 240 h, time 10 day.
In assay [2] the target is Protein arginine N-methyltransferase 5 (Homo sapiens) (UniProt O14744). Put plainly: Inhibition of PRMT5 in human Z138 cells assessed as effect on snRNP B1 level by measuring fold change by LC-MS/MS analysis relative to control. The assay is classed as cell-based.
For assay [3] the target is unchanged. Put plainly: Inhibition of PRMT5 in human Z138 cells assessed as short MDM4 splicing at 200 to 1000 nM incubated for 3 days by RT-PCR analysis. The conditions noted are these: dose 200-1000 nM, time 3.0 day. The class given is cell-based.
For assay [4] the target is unchanged. Put plainly: Inhibition of PRMT5 in human Z138 cells expressing EGFP at 1 to 100000 nM incubated for 3 to 6 days. The assay is classed as cell-based. The conditions noted are these: dose 1-100000 nM, time 3-6 day.

Chain of Protein arginine N-methyltransferase 5 (Homo sapiens) (O14744 whole entry): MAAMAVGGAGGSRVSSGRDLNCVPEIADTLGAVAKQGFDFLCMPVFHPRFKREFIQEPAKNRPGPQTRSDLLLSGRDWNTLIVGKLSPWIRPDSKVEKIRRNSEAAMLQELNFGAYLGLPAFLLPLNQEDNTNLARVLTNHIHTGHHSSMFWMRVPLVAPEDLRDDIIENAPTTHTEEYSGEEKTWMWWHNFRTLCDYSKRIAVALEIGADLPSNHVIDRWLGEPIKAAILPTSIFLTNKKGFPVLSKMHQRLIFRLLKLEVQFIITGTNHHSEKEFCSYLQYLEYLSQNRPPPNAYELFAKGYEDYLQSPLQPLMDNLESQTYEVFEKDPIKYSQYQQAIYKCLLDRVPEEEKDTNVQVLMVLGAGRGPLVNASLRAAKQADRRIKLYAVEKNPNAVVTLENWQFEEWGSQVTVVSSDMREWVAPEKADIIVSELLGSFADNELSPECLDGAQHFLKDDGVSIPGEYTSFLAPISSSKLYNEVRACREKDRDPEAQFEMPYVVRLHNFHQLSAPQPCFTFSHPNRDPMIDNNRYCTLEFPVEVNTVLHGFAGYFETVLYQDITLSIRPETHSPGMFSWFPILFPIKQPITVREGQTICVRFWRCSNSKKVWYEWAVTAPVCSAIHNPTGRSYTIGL

With `CC(=O)N1CCC(Nc2cc(C(=O)NC[C@H](O)CN3CCc4ccccc4C3)ncn2)CC1` [PEMRAMETOSTAT], in the assay on JVM-2, the result was Active. In the assay on Rec1, the outcome was inactive.

By GI50 is commonly meant the concentration that inhibits growth by half. Regarding `O=C(NC[C@H](O)CN1CCc2ccccc2C1)c1ccnc(NC2CCC2)c1`, the GI50 worked out at 3490 nM in the assay on U-251; 139 nM in assay [1]; 146 nM in the assay on K562; 307 nM in the assay on NCI-H508; 275 nM in the assay on SR; 151 nM with H4. In addition, the GI50 was found to be 273 nM in the assay on SCC-25; 770 nM in the assay with SW1463; 181 nM with SK-MEL3; 24 nM with CHP-212; 158 nM in the assay on MIA PaCa-2; 84.9 nM in the assay with HuP-T4. For the same compound, the concentration for 50% growth inhibition (GI50) in the assay with PANC-1 was determined as 165 nM; in the assay with MG-63, 96 nM. Moreover, the fold change (FC) in assay [2] was -16.8. Also, in assay [3], the inhibition entry is “Active”. For the same compound, in [4], the inhibition result is “inactive”.
